Data taken from ChEMBL document CHEMBL1629485, “Lead identification of conformationally restricted β-lactam type combretastatin analogues: synthesis, antiproliferative activity and tubulin targeting effects” (Eur J Med Chem, 2010).

Test system: MDA-MB-231
Assay: Cell cycle arrest in estrogen receptor deficient human MDA-MB-231 cells assessed as appearance of polyploidy at 100 nM after 24 hrs using propidium iodide staining by flow cytometry relative to control
Format: functional
Method in brief: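 MDA-MB-231 cells seeded at 18 × 10⁴ cells/mL and exposed to 1% (v/v) ethanol vehicle or compound at final concentrations (10 nM, 100 nM, 10 µM at all times; 1 µM also at 24 and 72 h). Cells harvested after 24, 48 or 72 h and treated with RNase A and propidium iodide for at least 30 min at 37 °C. 10,000 cells read at 488 nm by flow cytometry. Percent cells per phase reported, including polyploid; mean ± SD of three experiments.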

## COc1ccc(C2CC(=O)N2c2cc(OC)c(OC)c(OC)c2)cc1O (stereo unspecified)
  Activity: 4.87%
